Calls of active or inactive are those of the source. No cut-off for these calls is given here.
Key:
[1] = molecular target: Dual specificity mitogen-activated protein kinase kinase MEK1/2 (Rattus norvegicus, UniProt Q01986+P36506); assay: Inhibition of MEK1/2 in rat IEC6 cells assessed as reduction in ERK1/2 loop phosphorylation dosed 30 mins before to stimulation with 10% serum for 5 mins by immunoblotting method
Method in brief: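 IEC-6 cells grown in DMEM/10% FBS, then made quiescent at 95% confluence in serum-free DMEM-Ham's F-12 (1:1) with 15 mM Hepes pH 7.4 and 0.1% BSA for 24 h. Compounds added in DMSO. Lysates immunoblotted for phospho-ERK1/2 (Thr202/Tyr204), with total ERK1/2 and HSC70 as loading controls. Bands quantified by densitometry. IC50 from triplicate determinations.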

[2] = Inhibition of constitutively activated GST-tagged human MEK1 S218D/[…] (MEK1DD) mutant assessed blocking of increase in bovine MBP kinase activity of recombinant His6-tagged ERK2 using [gamma32P]ATP by liquid scintillation counting method
Method in brief: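 GST-MEK1DD (50 ng) preincubated 30 min at 30 °C with inhibitor or vehicle and 50 μM ATP plus 5 μCi [γ-32P]ATP, in 20 mM Hepes, 10 mM MgCl2, 1 mM DTT, pH 7.4. His6-ERK2 (300 ng, E. coli-expressed) added for 30 min, then MBP (0.2 mg/mL) for 10 min. Controls run without ERK2. Stopped with Laemmli buffer. IC50 from duplicate determinations.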

[3] = test system: HT-29; assay: Antiproliferative activity against human HT-29 cells after 5 days by WST1 assay; type: functional, cell-based; details: HT-29, 120 h
Method in brief: (§1)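 Cells seeded at 2×10^3 (HCT 116, HT-29) or 1.2×10^3 (A-375, A549) per well in DMEM with 10% FBS, 2 mM glutamine and antibiotics. Compounds added in DMSO, with medium changed daily for 5 days. WST-1 then added for 1 h. Absorbance read at 450 nm, reference 620 nm. Triplicate wells.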

[4] = test system: A-375; assay: Antiproliferative activity against human A375 cells after 5 days by WST1 assay; type: functional, cell-based; details: A-375, 120 h; method in brief: as §1
[5] = Antiproliferative activity against human HCT116 cells after 5 days by WST1 assay; type: functional, cell-based; details: HCT-116, 120 h; method in brief: as §1
[6] = test system: A549; assay: Antiproliferative activity against human A549 cells after 5 days by WST1 assay; type: functional, cell-based; details: A549, 120 h; method in brief: as §1
[7] = molecular target: Dual specificity mitogen-activated protein kinase kinase 1 (Homo sapiens) (UniProt Q02750); assay: Inhibition of MEK1 (unknown origin) at 1 uM
[8] = organism: Homo sapiens; assay: Potency index, ratio of IC50 for PD98059 to IC50 for test compound against constitutively activated GST-tagged human MEK1 S218D/[…] (MEK1DD) mutant

Dual specificity mitogen-activated protein kinase kinase 1 (Homo sapiens), sequence (Q02750 whole entry): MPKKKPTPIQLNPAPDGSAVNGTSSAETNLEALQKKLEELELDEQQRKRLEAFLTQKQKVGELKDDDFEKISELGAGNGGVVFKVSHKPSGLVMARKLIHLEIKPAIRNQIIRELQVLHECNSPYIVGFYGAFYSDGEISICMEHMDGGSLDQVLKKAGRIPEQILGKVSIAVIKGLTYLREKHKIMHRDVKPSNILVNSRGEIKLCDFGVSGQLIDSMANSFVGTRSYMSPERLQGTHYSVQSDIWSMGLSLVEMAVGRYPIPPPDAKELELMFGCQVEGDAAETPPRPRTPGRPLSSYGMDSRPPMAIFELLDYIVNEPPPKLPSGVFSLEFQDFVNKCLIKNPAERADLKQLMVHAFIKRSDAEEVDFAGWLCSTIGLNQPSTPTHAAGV

Row | SMILES | IC50 [1] | IC50 [2] | also measured
1 | COc1cccc(-c2cc(=O)c3cc(Cl)cc(NCc4ccccc4)c3o2)c1N | > 100 µM | 1.4 µM | 
2 | COc1cccc(-c2cc(=O)c3cc(Cl)cc(NC4CCOCC4)c3o2)c1N | > 100 µM | 1.1 µM | 
3 | CCOc1cccc(-c2cc(=O)c3ccccc3o2)c1N | 1 µM | 1.9 µM | 
4 | COc1cccc(-c2cc(=O)c3cc(Cl)cc(CCCN)c3o2)c1N |  | 4.4 µM | 
5 | COc1cccc(-c2cc(=O)c3cc(Cl)cc(NCC[C@H](O)CO)c3o2)c1N | 3.1 µM | 0.22 µM | IC50 [3]: 3.7 µM; IC50 [4]: 10.5 µM; IC50 [5]: 13 µM; IC50 [6]: 17.4 µM
6 | COc1cccc(-c2cc(=O)c3cccc(NCCCO)c3o2)c1N | 0.097 µM |  | 
7 | COc1cccc(-c2cc(=O)c3cc(Cl)cc(NC(C)C)c3o2)c1N | > 100 µM | 2.7 µM | 
8 | COc1cccc(-c2cc(=O)c3cc(Cl)ccc3o2)c1N | > 100 µM | 6.4 µM | 
9 | COc1cccc(-c2cc(=O)c3ccccc3o2)c1N | 4.2 µM | 2 µM | IC50 [3]: 4 µM
10 | COc1cccc(-c2cc(=O)c3cccc(NCC[C@H](O)CO)c3o2)c1N | 0.073 µM |  | 

Continued, in another order:

Row | IC50 [1] | IC50 [2] | SMILES | also measured
11 | > 100 µM | 10.3 µM | COc1cccc(-c2cc(=O)c3cc(Cl)cc(NCCCN)c3o2)c1N | 
12 | > 100 µM | 9.1 µM | COCCCNc1cc(Cl)cc2c(=O)cc(-c3cccc(OC)c3N)oc12 | 
13 | > 100 µM | 6.8 µM | COc1cccc(-c2cc(=O)c3cc(Cl)cc(NCCCN(C)C)c3o2)c1N | 
14 | 1.6 µM | 0.03 µM | COc1cccc(-c2cc(=O)c3cc(Cl)cc(NCCCO)c3o2)c1N | inhibition [7]: Active; IC50 [3]: 1.6 µM; IC50 [4]: 5.9 µM; IC50 [5]: 10.3 µM; Ratio IC50 [8]: < 100; IC50 [6]: 12 µM
15 | > 100 µM | 1.9 µM | CCCCNc1cc(Cl)cc2c(=O)cc(-c3cccc(OC)c3N)oc12 | 
